Molecules are shown by their SMILES. The source made the active and inactive calls. The calls are words filed in the database; no cut-off is given here. A value given as a limit tells only on which side of the number the result lay.

This note sets out measurements from ChEMBL document CHEMBL3259780, “3-Substituted-N-(4-hydroxynaphthalen-1-yl)arylsulfonamides as a novel class of selective Mcl-1 inhibitors: structure-based design, synthesis, SAR, and biological evaluation” (J Med Chem, 2014).

Assay [1] addresses T1, Apoptosis regulator Bcl-2 (Homo sapiens, UniProt P10415). As to conditions: lymphoma, 0.1 to 10 uM.
The target in assay [2] is T2, Induced myeloid leukemia cell differentiation protein Mcl-1 (Homo sapiens, UniProt Q07820). Description: Inhibition of MCL1 (unknown origin) overexpressed in E-mu-myc transgenic mouse lymphoma cells assessed as induction of cell death at 0.1 to 10 uM after 15 to 18 hrs by flow cytometric analysis. The class given is cell-based. An outline of the steps: (§1)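 Eμ-myc transgenic mouse lymphoma cells retrovirally transduced to overexpress Mcl-1 or Bcl-2, seeded at 0.5 × 10^6 cells/well. Cells were treated at varying concentrations for 15–18 h and stained with violet LIVE/DEAD fixable dead-cell dye. Percent stained (dead) cells was measured by flow cytometry. Means ± SEM from 3–7 independent experiments.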
T2 sequence (Q07820 whole entry): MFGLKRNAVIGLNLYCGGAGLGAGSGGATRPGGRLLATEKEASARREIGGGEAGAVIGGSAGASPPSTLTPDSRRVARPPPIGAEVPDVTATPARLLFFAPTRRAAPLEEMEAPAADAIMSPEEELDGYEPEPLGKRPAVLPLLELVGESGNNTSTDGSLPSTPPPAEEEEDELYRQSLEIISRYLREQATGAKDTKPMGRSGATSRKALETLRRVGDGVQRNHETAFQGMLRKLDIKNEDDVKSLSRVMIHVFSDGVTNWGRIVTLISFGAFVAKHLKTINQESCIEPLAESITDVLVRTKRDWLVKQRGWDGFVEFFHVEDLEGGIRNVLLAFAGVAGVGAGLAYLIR
Background: Flow cytometry measures light scatter and fluorescence of single cells or particles in a stream.

Assay [3] deals with HL-60. The assay is described as follows: Induction of apoptosis in human HL60 cells assessed as caspase-3 activation at 2.5 uM […] by DEVD-AFC-based fluorometric assay. The class given is functional, cell-based.
Assay [4] deals with MV4-11. Description: Cytotoxicity against human MV4-11 cells assessed as intracellular ATP level after 3 days by CellTiterGlo assay. The class given is functional, cell-based. Summed up:
(§2)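 Cells in RPMI 1640 with 10% FBS, plated at 0.5 × 10^6 cells/well and exposed to a range of compound concentrations for 3 days. Viability is read as intracellular ATP by CellTiter-Glo luminescence. Growth is expressed as percent of DMSO-treated cells, and IC50 is obtained by nonlinear regression.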
For orientation: ATP-based viability assays read luminescence as a measure of living cells.

The target of assay [5] is Bcl-2-like protein 1 (Homo sapiens, UniProt Q07817). The assay is described as follows: Displacement of Flu-BID/FAM-BID from His-tagged BCLX-L (1 to 209) (unknown origin) expressed in Escherichia coli BL21(DE3) after 3 hrs by fluorescence polarization assay. On the technique in general: Fluorescence polarisation rises when a labelled molecule tumbles more slowly, as on binding a larger partner.
Sequence of Bcl-2-like protein 1 (Q07817 whole entry): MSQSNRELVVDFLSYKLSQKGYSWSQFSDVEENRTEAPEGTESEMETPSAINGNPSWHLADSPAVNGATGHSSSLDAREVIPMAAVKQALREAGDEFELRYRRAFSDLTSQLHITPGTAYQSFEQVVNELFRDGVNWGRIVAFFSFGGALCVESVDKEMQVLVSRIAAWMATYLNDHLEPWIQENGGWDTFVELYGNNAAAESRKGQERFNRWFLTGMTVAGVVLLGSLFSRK

The test system of assay [6] is K562. Description: Cytotoxicity against human K562 cells assessed as intracellular ATP level after 3 days by CellTiterGlo assay. The class given is functional, cell-based. Summed up:
as §2

The target of assay [7] is T1, Apoptosis regulator Bcl-2. Description: Displacement of Flu-BID/FAM-BID from His-tagged BCL2 (1 to 202) (unknown origin) expressed in Escherichia coli BL21(DE3) after 3 hrs by fluorescence polarization assay.
The target in assay [8] is T1, Apoptosis regulator Bcl-2. The assay is described as follows: Inhibition of BCL2 (unknown origin) overexpressed in E-mu-myc transgenic mouse lymphoma cells assessed as induction of cell death after 15 to 18 hrs by flow cytometric analysis. The class given is cell-based. An outline of the steps:
as §1

Assay [9] has as its system HL-60. Description: Induction of apoptosis in human HL60 cells after 20 hrs by annexin V-FITC and propidium iodide staining-based flow cytometric analysis. The class given is functional, cell-based. Summed up:
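HL-60 cells at 0.5 × 10^6 cells/well were exposed to compounds at several concentrations for 20 h, then washed in PBS and stained with annexin-V FITC plus PI. Flow cytometry was run within 1 h. Annexin+/PI− counts as early apoptosis and double positive as late. Some runs included a 1 h pretreatment with 100 μM Z-VAD-FMK.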

The subject of assay [10] is HL-60. Description: Cytotoxicity against human HL60 cells assessed as intracellular ATP level after 3 days by CellTiterGlo assay. The class given is functional, cell-based. An outline of the steps:
as §2

In assay [11] the test system is HL-60. Description: Induction of apoptosis in human HL60 cells assessed as caspase-3 activation after 20 hrs by DEVD-AFC-based fluorometric assay. The class given is functional, cell-based. An outline of the steps: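 HL-60 cells were seeded at 0.5 × 10^6 cells/well and exposed to graded compound concentrations for 20 h. Caspase-3 activity was measured by fluorometric kit assay with DEVD-AFC substrate. Results are expressed as fold change over DMSO-treated cells.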

The target in assay [12] is Induced myeloid leukemia cell differentiation protein Mcl-1 homolog (Mus musculus) (UniProt P97287). Description: Inhibition of MCL1 in wild-type MEF assessed as induction of BAX/BAK-dependent cell death at 16 uM after 15 hrs by propidium iodide staining-based flow cytometric analysis relative to control. Summed up:
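Wild-type and Bax/Bak double-knockout MEFs grown in DMEM with 10% FBS, seeded at 0.5 × 10^6 cells/well and left to adhere. Exposed 15 h to compound, harvested, PBS-washed, stained with 0.025 mg/mL propidium iodide. PI-positive percentage by flow cytometry; significance by unpaired t test.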

Assay [13] shares this target. Description: Inhibition of MCL1 in BAX/BAK double knock out MEF assessed as induction of cell death at 16 uM after 15 hrs by propidium iodide staining-based flow cytometric analysis relative to control. Summed up:
(§3)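 Wild-type and Bax/Bak double-knockout MEFs were grown in DMEM with 10% FBS, seeded at 0.5 × 10^6 cells/well and allowed to adhere. Cells were exposed to increasing concentrations for 15 h, harvested, washed in PBS and stained with 0.025 mg/mL propidium iodide. PI-positive percentage was measured by flow cytometry. Mean ± SEM, with unpaired t test.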

For assay [14] the target is unchanged. Description: Inhibition of MCL1 in wild-type MEF assessed as induction of BAX/BAK-dependent cell death after 15 hrs by propidium iodide staining-based flow cytometric analysis. Summed up: as §3
Assay [15] has as its target T2, Induced myeloid leukemia cell differentiation protein Mcl-1. The assay is described as follows: Inhibition of FITC-labeled MCL1 (unknown origin) after 5 mins by fluorescence polarization assay.

T1 sequence (P10415 whole entry): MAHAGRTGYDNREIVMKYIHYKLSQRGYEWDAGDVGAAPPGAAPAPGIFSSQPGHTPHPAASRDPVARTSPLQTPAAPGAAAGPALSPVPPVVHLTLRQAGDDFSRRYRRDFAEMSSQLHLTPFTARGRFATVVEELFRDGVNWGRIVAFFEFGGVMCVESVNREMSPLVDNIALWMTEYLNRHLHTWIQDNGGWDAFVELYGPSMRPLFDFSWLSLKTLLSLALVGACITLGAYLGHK
Sequence of Induced myeloid leukemia cell differentiation protein Mcl-1 homolog (Mus musculus) (P97287 whole entry): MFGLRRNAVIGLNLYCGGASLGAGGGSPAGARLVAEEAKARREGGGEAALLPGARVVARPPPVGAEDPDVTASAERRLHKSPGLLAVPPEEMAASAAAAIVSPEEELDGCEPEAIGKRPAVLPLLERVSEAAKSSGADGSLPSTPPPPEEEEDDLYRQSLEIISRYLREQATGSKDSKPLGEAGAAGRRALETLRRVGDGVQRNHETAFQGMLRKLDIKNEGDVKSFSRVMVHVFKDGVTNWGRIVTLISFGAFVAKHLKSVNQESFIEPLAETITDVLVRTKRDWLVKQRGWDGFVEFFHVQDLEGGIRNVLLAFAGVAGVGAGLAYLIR

For the compound `CC1(C)CCC(c2ccc(Cl)cc2)=C(CN2CCN(c3ccc(C(=O)NS(=O)(=O)c4ccc(N[C@H](CCN5CCOCC5)CSc5ccccc5)c(S(=O)(=O)C(F)(F)F)c4)cc3)CC2)C1`, the inhibition (in general, the change of the read-out against control, counted positive when it falls) in assay [1] was “Active”. The inhibition entry in [2] was “inactive”.
In the case of `O=C(O)CSc1cc(NS(=O)(=O)c2ccc(Oc3ccccc3)cc2)c2ccccc2c1O`, in assay [3], the outcome was Active. Besides, the Activity entry in assay [4], in assay [6], in [9], in assay [10] and in [11] was “Dose-dependent effect” in each case. Moreover, the Ki – broadly, a dissociation constant, usually derived from enzyme kinetics or from competition with a known ligand – in assay [5] stood at 10.6 µM; in [7] it was 7.56 µM. Besides, the inhibition result in [8] is “inactive”. The values for the inhibition in [12], in [13] and in [14] were 61%, 23% and “Dose-dependent effect”, respectively.
`Cc1cs/c(=N\C2CCCCC2)n1/N=C/c1ccc(O)c(O)c1O`: the IC50 (as a rule, the point on the concentration scale where inhibition reaches its midpoint) in assay [5] is over 50 µM; in assay [15], 4.72 µM.
